Measurements reported in PubChem BioAssay AID588556 (Sanford-Burnham Center for Chemical Genomics, 2011).
Active and inactive are the calls of the source.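 The calls were made as follows: active = IC50 at or below 20 µM in the 24 hour cytotoxicity test; inactive = the rest.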

Tested on: CHO-CHOP cells viability, ATPLite luminescence, 24 h
Experiment: CHO-CHOP cell viability loss – 24 h exposure, ATPLite luminescence, cytotoxicity control for UPR apoptotic arm activator project, SAR follow-up (AID 588556)
How it was run: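 Material – CHO-CHOP cells · Quantity – 500 cells per well · Buffer or medium – Serum-supplemented F12 medium · Benchmarks – positive tunicamycin 10 µg/mL, negative DMSO vehicle · Doses – dose series, DMSO ≤1% final · Measured by – ATPLite 1-Step luminescence · Times – 16-18 h cell pre-culture, 24 h compound treatment, 37 °C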

| SMILES | IC50 |
| --- | --- |
| O=C(Nc1nc2c(F)cc(F)cc2s1)c1ccccn1 | 1400 nM |
| O=C(Nc1ccc(S(=O)(=O)N2CCC(O)CC2)cc1)c1ccc([N+](=O)[O-])o1 | 45900 nM (inactive) |
| O=C(Nc1nc2c(Cl)cc(Cl)cc2s1)c1ccccn1 | 13300 nM |
| O=C(Nc1nc2c(F)c(F)ccc2s1)c1ccccn1 | 1680 nM |
| O=C(Nc1ccc(S(=O)(=O)N2CCC3(CCCCC3)CC2)cc1)c1ccc([N+](=O)[O-])o1 | 1160 nM |
| O=C(Nc1ccc(S(=O)(=O)N2CCC(Cl)CC2)cc1)c1ccc([N+](=O)[O-])o1 | 66800 nM (inactive) |
| CC1CCN(S(=O)(=O)c2ccc(NC(=O)c3ccc([N+](=O)[O-])o3)cc2)CC1 | > 80000 nM (inactive) |
| O=C(Nc1ccc(S(=O)(=O)N2CCC(F)CC2)cc1)c1ccc([N+](=O)[O-])o1 | 32600 nM (inactive) |
| O=C(Nc1nc2c(F)cccc2s1)c1ccccn1 | 1580 nM |
| O=C(Nc1nc2ccc(F)cc2s1)c1ccccn1 | 1930 nM |
| O=C(Nc1nc2cc(F)c(F)cc2s1)c1ccccn1 | 2660 nM |
| O=C(Nc1ccc(S(=O)(=O)C2CCCCC2)cc1)c1ccc([N+](=O)[O-])o1 | 26700 nM (inactive) |
| O=C(Nc1nc2ccc(C(F)(F)F)cc2s1)c1ccccn1 | 1220 nM |
| O=C(Nc1ccc(S(=O)(=O)N2CCCC2)cc1)c1ccc([N+](=O)[O-])o1 | 25000 nM (inactive) |
| O=C(Nc1nc2ccc(Cl)cc2s1)c1ccccn1 | 1230 nM |
| CC(C)(C)C1CCN(S(=O)(=O)c2ccc(NC(=O)c3ccc([N+](=O)[O-])o3)cc2)CC1 | 2420 nM |
| O=C(Nc1ccc(S(=O)(=O)N2CCCCC2)cc1)c1ccc([N+](=O)[O-])o1 | > 80000 nM (inactive) |
| O=C(Nc1ccc(S(=O)(=O)C2CCOCC2)cc1)c1ccc([N+](=O)[O-])o1 | 66300 nM (inactive) |
| O=C(Nc1ccc(S(=O)(=O)N2CCOCC2)cc1)c1ccc([N+](=O)[O-])s1 | > 80000 nM (inactive) |
| O=C(Nc1ccc(S(=O)(=O)c2ccccc2)cc1)c1ccc([N+](=O)[O-])o1 | 40400 nM (inactive) |
| Cc1cc(C)c2nc(NC(=O)c3ccccn3)sc2c1 | 5310 nM |
| O=C(Nc1nc2cc(F)ccc2s1)c1ccccn1 | 1570 nM |
| O=C(Nc1ccc(S(=O)(=O)N2CCOCC2)cc1)c1ccc([N+](=O)[O-])o1 | 53500 nM (inactive) |
| O=C(Nc1nc2cc(F)cc(F)c2s1)c1ccccn1 | 1830 nM |
| CC1(C)CCN(S(=O)(=O)c2ccc(NC(=O)c3ccc([N+](=O)[O-])o3)cc2)CC1 | 12600 nM |
| CC1CN(S(=O)(=O)c2ccc(NC(=O)c3ccc([N+](=O)[O-])o3)cc2)CC(C)O1 (stereo not given) | 51400 nM (inactive) |
| O=C(Nc1nc2cccc(F)c2s1)c1ccccn1 | 2350 nM |
| O=C(Nc1nc2ccc(F)c(F)c2s1)c1ccccn1 | 1420 nM |
| O=C(Nc1ccc(S(=O)(=O)N2CCNCC2)cc1)c1ccc([N+](=O)[O-])o1 | > 80000 nM (inactive) |
| O=C(Nc1nc2c(F)ccc(F)c2s1)c1ccccn1 | 1670 nM |
